Laboratory results taken from ChEMBL document CHEMBL3865797, “Design, synthesis and biological evaluation of berberine-benzimidazole hybrids as new type of potentially DNA-targeting antimicrobial agents” (Eur J Med Chem, 2016).

Tested on: Escherichia coli
Test: Antibacterial activity against Escherichia coli JM109 measured after 24 hrs by two-fold serial dilution method
Format: functional
Settings: JM109, 24 h
Method in brief: (§1)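 MIC by two-fold serial broth microdilution in 96-well plates, following NCCLS recommendations. Chloromycin, norfloxacin and fluconazole serve as reference drugs. The MIC is read as the lowest concentration that inhibits growth, in µg/mL.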
In the case of `CCCCCCCCn1c(COc2c(OC)ccc3cc4[n+](cc23)CCc2cc3c(cc2-4)OCO3)nc2ccccc21.[Cl-]`, the MIC is reported as 512 µg/mL.
Compound `COc1ccc2cc3[n+](cc2c1OCc1nc2ccccc2n1Cc1cccc(Cl)c1)CCc1cc2c(cc1-3)OCO2.[Cl-]` has an MIC of 512 µg/mL.
In the case of `COc1ccc2cc3[n+](cc2c1OCc1nc2ccc(Cl)cc2[nH]1)CCc1cc2c(cc1-3)OCO2.[Cl-]`, the MIC is reported as 512 µg/mL.
Compound `COc1ccc2cc3[n+](cc2c1OCc1nc2ccccc2n1Cc1cccc(F)c1)CCc1cc2c(cc1-3)OCO2.[Cl-]` has an MIC of 512 µg/mL.
With `CCn1c(COc2c(OC)ccc3cc4[n+](cc23)CCc2cc3c(cc2-4)OCO3)nc2ccccc21.[Cl-]` the MIC was 64 µg/mL.

Tested on: Staphylococcus aureus
Test: Antibacterial activity against Staphylococcus aureus ATCC 25923 measured after 24 hrs by two-fold serial dilution method
Format: functional
Settings: ATCC 25923, 24 h
Method in brief: as §1
With `CCCCCCCCn1c(COc2c(OC)ccc3cc4[n+](cc23)CCc2cc3c(cc2-4)OCO3)nc2ccccc21.[Cl-]` the MIC was 8 µg/mL.
In the case of `COc1ccc2cc3[n+](cc2c1OCc1nc2ccccc2n1Cc1cccc(Cl)c1)CCc1cc2c(cc1-3)OCO2.[Cl-]`, the MIC is reported as 512 µg/mL.
`COc1ccc2cc3[n+](cc2c1OCc1nc2ccc(Cl)cc2[nH]1)CCc1cc2c(cc1-3)OCO2.[Cl-]` showed an MIC of 64 µg/mL.
`COc1ccc2cc3[n+](cc2c1OCc1nc2ccccc2n1Cc1cccc(F)c1)CCc1cc2c(cc1-3)OCO2.[Cl-]` gave an MIC of 512 µg/mL.
Compound `CCn1c(COc2c(OC)ccc3cc4[n+](cc23)CCc2cc3c(cc2-4)OCO3)nc2ccccc21.[Cl-]` has an MIC of 512 µg/mL.

Tested on: Pseudomonas aeruginosa
Test: Antibacterial activity against Pseudomonas aeruginosa measured after 24 hrs by two-fold serial dilution method
Format: functional
Settings: not given
Method in brief: as §1
In the case of `CCCCCCCCn1c(COc2c(OC)ccc3cc4[n+](cc23)CCc2cc3c(cc2-4)OCO3)nc2ccccc21.[Cl-]`, the MIC is reported as 8 µg/mL.
Work on `COc1ccc2cc3[n+](cc2c1OCc1nc2ccccc2n1Cc1cccc(Cl)c1)CCc1cc2c(cc1-3)OCO2.[Cl-]` yielded an MIC of 256 µg/mL.
With `COc1ccc2cc3[n+](cc2c1OCc1nc2ccc(Cl)cc2[nH]1)CCc1cc2c(cc1-3)OCO2.[Cl-]` the MIC was 512 µg/mL.
Work on `COc1ccc2cc3[n+](cc2c1OCc1nc2ccccc2n1Cc1cccc(F)c1)CCc1cc2c(cc1-3)OCO2.[Cl-]` yielded an MIC of 256 µg/mL.
`CCn1c(COc2c(OC)ccc3cc4[n+](cc23)CCc2cc3c(cc2-4)OCO3)nc2ccccc21.[Cl-]` gave an MIC of 512 µg/mL.

Tested on: Salmonella typhi
Test: Antibacterial activity against Salmonella typhi measured after 24 hrs by two-fold serial dilution method
Format: functional, Salmonella enterica subsp. enterica serovar Typhi
Settings: Salmonella enterica
Method in brief: (§2)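 Two-fold serial dilution in 96-well microtest plates following NCCLS guidance (micro broth dilution). Chloromycin and norfloxacin serve as positive controls. MIC is reported in µg/mL.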
For `CCCCCCCCn1c(COc2c(OC)ccc3cc4[n+](cc23)CCc2cc3c(cc2-4)OCO3)nc2ccccc21.[Cl-]`, the MIC was 32 µg/mL.
Compound `COc1ccc2cc3[n+](cc2c1OCc1nc2ccccc2n1Cc1cccc(Cl)c1)CCc1cc2c(cc1-3)OCO2.[Cl-]` has an MIC of 256 µg/mL.
In the case of `COc1ccc2cc3[n+](cc2c1OCc1nc2ccc(Cl)cc2[nH]1)CCc1cc2c(cc1-3)OCO2.[Cl-]`, the MIC is reported as 64 µg/mL.
In the case of `COc1ccc2cc3[n+](cc2c1OCc1nc2ccccc2n1Cc1cccc(F)c1)CCc1cc2c(cc1-3)OCO2.[Cl-]`, the MIC is reported as 256 µg/mL.
Work on `CCn1c(COc2c(OC)ccc3cc4[n+](cc23)CCc2cc3c(cc2-4)OCO3)nc2ccccc21.[Cl-]` yielded an MIC of 512 µg/mL.

Tested on: Micrococcus luteus
Test: Antibacterial activity against Micrococcus luteus ATCC 4698 measured after 24 hrs by two-fold serial dilution method
Format: functional
Settings: NCTC 2665, 24 h
Method in brief: as §1
For `CCCCCCCCn1c(COc2c(OC)ccc3cc4[n+](cc23)CCc2cc3c(cc2-4)OCO3)nc2ccccc21.[Cl-]`, the MIC was 64 µg/mL.
Compound `COc1ccc2cc3[n+](cc2c1OCc1nc2ccccc2n1Cc1cccc(Cl)c1)CCc1cc2c(cc1-3)OCO2.[Cl-]` has an MIC of 16 µg/mL.
With `COc1ccc2cc3[n+](cc2c1OCc1nc2ccc(Cl)cc2[nH]1)CCc1cc2c(cc1-3)OCO2.[Cl-]` the MIC was 128 µg/mL.
For `COc1ccc2cc3[n+](cc2c1OCc1nc2ccccc2n1Cc1cccc(F)c1)CCc1cc2c(cc1-3)OCO2.[Cl-]`, the MIC was 16 µg/mL.
For `CCn1c(COc2c(OC)ccc3cc4[n+](cc23)CCc2cc3c(cc2-4)OCO3)nc2ccccc21.[Cl-]`, the MIC was 64 µg/mL.

Tested on: Bacillus subtilis
Test: Antibacterial activity against Bacillus subtilis measured after 24 hrs by two-fold serial dilution method
Format: functional
Settings: not given
Method in brief: as §1
`CCCCCCCCn1c(COc2c(OC)ccc3cc4[n+](cc23)CCc2cc3c(cc2-4)OCO3)nc2ccccc21.[Cl-]` showed an MIC of 8 µg/mL.
Work on `COc1ccc2cc3[n+](cc2c1OCc1nc2ccccc2n1Cc1cccc(Cl)c1)CCc1cc2c(cc1-3)OCO2.[Cl-]` yielded an MIC of 512 µg/mL.
For `COc1ccc2cc3[n+](cc2c1OCc1nc2ccc(Cl)cc2[nH]1)CCc1cc2c(cc1-3)OCO2.[Cl-]`, the MIC was 512 µg/mL.
Work on `COc1ccc2cc3[n+](cc2c1OCc1nc2ccccc2n1Cc1cccc(F)c1)CCc1cc2c(cc1-3)OCO2.[Cl-]` yielded an MIC of 512 µg/mL.
Work on `CCn1c(COc2c(OC)ccc3cc4[n+](cc23)CCc2cc3c(cc2-4)OCO3)nc2ccccc21.[Cl-]` yielded an MIC of 512 µg/mL.

Tested on: not listed separately
Test: Antifungal activity against Saccharomyces cerevisiae measured after 24 hrs by two-fold serial dilution method
Format: functional
Settings: not given
Method in brief: as §1
Compound `CCCCCCCCn1c(COc2c(OC)ccc3cc4[n+](cc23)CCc2cc3c(cc2-4)OCO3)nc2ccccc21.[Cl-]` has an MIC80 of 512 µg/mL.
Work on `COc1ccc2cc3[n+](cc2c1OCc1nc2ccccc2n1Cc1cccc(Cl)c1)CCc1cc2c(cc1-3)OCO2.[Cl-]` yielded an MIC80 of 512 µg/mL.
For `COc1ccc2cc3[n+](cc2c1OCc1nc2ccc(Cl)cc2[nH]1)CCc1cc2c(cc1-3)OCO2.[Cl-]`, the MIC80 was 512 µg/mL.
With `COc1ccc2cc3[n+](cc2c1OCc1nc2ccccc2n1Cc1cccc(F)c1)CCc1cc2c(cc1-3)OCO2.[Cl-]` the MIC80 was 256 µg/mL.
`CCn1c(COc2c(OC)ccc3cc4[n+](cc23)CCc2cc3c(cc2-4)OCO3)nc2ccccc21.[Cl-]` showed an MIC80 of 512 µg/mL.

Tested on: not listed separately
Test: Antifungal activity against Candida utilis measured after 24 hrs by two-fold serial dilution method
Format: functional
Settings: Cyberlindnera jadinii
Method in brief: as §1
In the case of `CCCCCCCCn1c(COc2c(OC)ccc3cc4[n+](cc23)CCc2cc3c(cc2-4)OCO3)nc2ccccc21.[Cl-]`, the MIC80 is reported as 32 µg/mL.
Compound `COc1ccc2cc3[n+](cc2c1OCc1nc2ccccc2n1Cc1cccc(Cl)c1)CCc1cc2c(cc1-3)OCO2.[Cl-]` has an MIC80 of 16 µg/mL.
`COc1ccc2cc3[n+](cc2c1OCc1nc2ccc(Cl)cc2[nH]1)CCc1cc2c(cc1-3)OCO2.[Cl-]` gave an MIC80 of 256 µg/mL.
`COc1ccc2cc3[n+](cc2c1OCc1nc2ccccc2n1Cc1cccc(F)c1)CCc1cc2c(cc1-3)OCO2.[Cl-]` gave an MIC80 of 8 µg/mL.
In the case of `CCn1c(COc2c(OC)ccc3cc4[n+](cc23)CCc2cc3c(cc2-4)OCO3)nc2ccccc21.[Cl-]`, the MIC80 is reported as 128 µg/mL.

Tested on: Proteus vulgaris
Test: Antibacterial activity against Bacillus proteus ATCC 13315 measured after 24 hrs by two-fold serial dilution method
Format: functional
Settings: ATCC 13315, 24 h
Method in brief: as §1
With `CCCCCCCCn1c(COc2c(OC)ccc3cc4[n+](cc23)CCc2cc3c(cc2-4)OCO3)nc2ccccc21.[Cl-]` the MIC was 512 µg/mL.
With `COc1ccc2cc3[n+](cc2c1OCc1nc2ccccc2n1Cc1cccc(Cl)c1)CCc1cc2c(cc1-3)OCO2.[Cl-]` the MIC was 128 µg/mL.
With `COc1ccc2cc3[n+](cc2c1OCc1nc2ccc(Cl)cc2[nH]1)CCc1cc2c(cc1-3)OCO2.[Cl-]` the MIC was 32 µg/mL.
Compound `COc1ccc2cc3[n+](cc2c1OCc1nc2ccccc2n1Cc1cccc(F)c1)CCc1cc2c(cc1-3)OCO2.[Cl-]` has an MIC of 128 µg/mL.
Compound `CCn1c(COc2c(OC)ccc3cc4[n+](cc23)CCc2cc3c(cc2-4)OCO3)nc2ccccc21.[Cl-]` has an MIC of 512 µg/mL.

Tested on: Staphylococcus aureus
Test: Antibacterial activity against methicillin-resistant Staphylococcus aureus N315 measured after 24 hrs by two-fold serial dilution method
Format: functional
Settings: N315, 24 h
Method in brief: as §2
Compound `CCCCCCCCn1c(COc2c(OC)ccc3cc4[n+](cc23)CCc2cc3c(cc2-4)OCO3)nc2ccccc21.[Cl-]` has an MIC of 64 µg/mL.
Work on `COc1ccc2cc3[n+](cc2c1OCc1nc2ccccc2n1Cc1cccc(Cl)c1)CCc1cc2c(cc1-3)OCO2.[Cl-]` yielded an MIC of 512 µg/mL.
`COc1ccc2cc3[n+](cc2c1OCc1nc2ccc(Cl)cc2[nH]1)CCc1cc2c(cc1-3)OCO2.[Cl-]` showed an MIC of 256 µg/mL.
With `COc1ccc2cc3[n+](cc2c1OCc1nc2ccccc2n1Cc1cccc(F)c1)CCc1cc2c(cc1-3)OCO2.[Cl-]` the MIC was 512 µg/mL.
`CCn1c(COc2c(OC)ccc3cc4[n+](cc23)CCc2cc3c(cc2-4)OCO3)nc2ccccc21.[Cl-]` showed an MIC of 128 µg/mL.

Tested on: Candida albicans
Test: Antifungal activity against Candida albicans ATCC 76615 measured after 24 hrs by two-fold serial dilution method
Format: functional
Settings: ATCC 76615, 24 h
Method in brief: as §1
`CCCCCCCCn1c(COc2c(OC)ccc3cc4[n+](cc23)CCc2cc3c(cc2-4)OCO3)nc2ccccc21.[Cl-]` showed an MIC80 of 16 µg/mL.
In the case of `COc1ccc2cc3[n+](cc2c1OCc1nc2ccccc2n1Cc1cccc(Cl)c1)CCc1cc2c(cc1-3)OCO2.[Cl-]`, the MIC80 is reported as 512 µg/mL.
`COc1ccc2cc3[n+](cc2c1OCc1nc2ccc(Cl)cc2[nH]1)CCc1cc2c(cc1-3)OCO2.[Cl-]` gave an MIC80 of 512 µg/mL.
`COc1ccc2cc3[n+](cc2c1OCc1nc2ccccc2n1Cc1cccc(F)c1)CCc1cc2c(cc1-3)OCO2.[Cl-]` gave an MIC80 of 512 µg/mL.
`CCn1c(COc2c(OC)ccc3cc4[n+](cc23)CCc2cc3c(cc2-4)OCO3)nc2ccccc21.[Cl-]` gave an MIC80 of 512 µg/mL.

Tested on: Aspergillus flavus
Test: Antifungal activity against Aspergillus flavus measured after 24 hrs by two-fold serial dilution method
Format: functional
Settings: not given
Method in brief: as §1
With `CCCCCCCCn1c(COc2c(OC)ccc3cc4[n+](cc23)CCc2cc3c(cc2-4)OCO3)nc2ccccc21.[Cl-]` the MIC80 was 256 µg/mL.
Work on `COc1ccc2cc3[n+](cc2c1OCc1nc2ccccc2n1Cc1cccc(Cl)c1)CCc1cc2c(cc1-3)OCO2.[Cl-]` yielded an MIC80 of 32 µg/mL.
`COc1ccc2cc3[n+](cc2c1OCc1nc2ccc(Cl)cc2[nH]1)CCc1cc2c(cc1-3)OCO2.[Cl-]` showed an MIC80 of 32 µg/mL.
Compound `COc1ccc2cc3[n+](cc2c1OCc1nc2ccccc2n1Cc1cccc(F)c1)CCc1cc2c(cc1-3)OCO2.[Cl-]` has an MIC80 of 32 µg/mL.
For `CCn1c(COc2c(OC)ccc3cc4[n+](cc23)CCc2cc3c(cc2-4)OCO3)nc2ccccc21.[Cl-]`, the MIC80 was 256 µg/mL.
